These results are taken from publication PMC3608738 (Antiviral research, 2012).

pIC50: −log10 of the molar value.

One may read the pIC50 as the IC50 on a negative log10 scale, so that one unit is a factor of ten. High values mean a low IC50, low ones a high IC50.

For assay [1], the target named is T1, WNV MTase (West Nile virus, UniProt Q9Q6P4). The experiment in a line: In vitro 2'-O methylation inhibition assay. In kind it is biochemical. The method, boiled down:
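2'-O methylation is followed as conversion of m7G*pppA-RNA to m7G*pppAm-RNA. Each reaction contains 1.5 μM WNV MTase, 80 μM SAM, 0.36 μM m7G*pppA-RNA substrate and a range of test compound concentrations. Products are digested with nuclease P1, and the caps are separated by TLC and quantified by PhosphorImager. Activity is taken from m7G*pppA versus m7G*pppAm, with no-compound activity set at 100%. IC50 comes from a dose–response fit; Ki comes from Cheng-Prusoff.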

The target of assay [2] is human guanine N-7 RNA MTase (hRNMTase) (Homo sapiens, UniProt O43148). Kind of assay: Inhibition of human RNA MTase. In kind it is biochemical.
Sequence of human guanine N-7 RNA MTase (hRNMTase) (O43148 whole entry): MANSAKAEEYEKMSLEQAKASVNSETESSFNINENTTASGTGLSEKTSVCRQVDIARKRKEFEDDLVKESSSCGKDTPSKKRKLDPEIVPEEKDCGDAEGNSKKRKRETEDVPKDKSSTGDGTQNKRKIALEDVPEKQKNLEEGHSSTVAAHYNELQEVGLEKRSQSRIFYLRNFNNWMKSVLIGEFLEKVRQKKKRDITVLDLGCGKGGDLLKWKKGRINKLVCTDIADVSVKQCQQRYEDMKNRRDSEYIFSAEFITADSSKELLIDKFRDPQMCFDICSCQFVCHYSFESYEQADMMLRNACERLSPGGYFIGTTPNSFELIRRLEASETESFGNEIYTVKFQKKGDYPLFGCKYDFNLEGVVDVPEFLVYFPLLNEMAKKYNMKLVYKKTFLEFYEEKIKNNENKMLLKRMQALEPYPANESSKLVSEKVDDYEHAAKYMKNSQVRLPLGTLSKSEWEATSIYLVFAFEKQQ
Assay [3] has as its target T1, WNV MTase. Kind of assay: In vitro N7 methylation inhibition assay. Format: biochemical.
The next assay concerns the target hRNMTase (Homo sapiens, UniProt O43148). The experiment in a line: [3H]SAM competition binding assay.
The subject of a further assay is WNV (NY99). The experiment in a line: Viral titer reduction assay. Format: cell-based, West Nile virus. To be noted: A549 cells, WNV MOI 0.1, 42 h. The method, boiled down:
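About 2 × 10^5 A549 cells per well are treated 24-30 h after seeding, in triplicate. Test compound, made at 2X in medium with 2% DMSO, is added, followed immediately by WNV NY99 at MOI 0.1 PFU/cell. After 42 h at 37°C, culture fluid is titred by plaque assay on confluent Vero monolayers under a 0.6% agar overlay with a neutral red second overlay. EC50 comes from nonlinear regression of the dose–response curve.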

Assay [4] has as its target T1, WNV MTase. The experiment in a line: [3H]SAM competition binding assay. To be noted: positive control, dose response. The method, boiled down:
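For G-25 filtration SAM competition, 0.6 μM WNV MTase is mixed with [methyl-3H]-SAM (about 14.1 nM final) and a 3-fold dilution series of test compound starting at 60 μM. Mixtures stand 2 h at room temperature and are spun through G-25 mini-columns. The eluted MTase-bound 3H is quantified by scintillation counting. Points are run in duplicate.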

T1 sequence (Q9Q6P4 2529-2794): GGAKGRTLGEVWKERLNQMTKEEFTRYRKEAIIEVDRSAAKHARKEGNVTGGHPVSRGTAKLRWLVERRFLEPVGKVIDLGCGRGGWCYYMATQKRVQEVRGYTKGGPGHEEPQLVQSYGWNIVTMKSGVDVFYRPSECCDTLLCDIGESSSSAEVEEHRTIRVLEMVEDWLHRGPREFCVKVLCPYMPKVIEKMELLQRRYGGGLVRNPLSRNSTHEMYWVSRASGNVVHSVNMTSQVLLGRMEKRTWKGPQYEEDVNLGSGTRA
Sequence of hRNMTase (O43148 whole entry): as the sequence (O43148 whole entry) above

As for `CCOC(=O)[C@@](C)(O)[C@@H]1C[C@@H](CO[Si](c2ccccc2)(c2ccccc2)C(C)(C)C)O[C@H]1n1cc(F)c(=O)[nH]c1=O` [GRL-003], the “Hill coef. (2'-O)” value on WNV MTase [1] (dose-response curve of 2'-O MTase inhibition) was found to be 2.8. The “Fold lower Ki than GRL-001 (2'-O inhibition)” value on WNV MTase [1] (relative to GRL-001) is listed as 12 fold. The “Inhibition of hRNMTase activity (in words)” value in assay [2] (even at 300 μM compound concentration) is “did not inhibit”. In addition, the “Inhibition of N-7 MTase activity (in words)” value on WNV MTase [3] is recorded as “only moderately inhibited”. Further, on WNV MTase [3] (dose-response curve of N-7 MTase inhibition), the “Hill coef. (N-7)” value was found to be 0.9. The “Fold lower Ki than GRL-001 (N-7 inhibition)” value on WNV MTase [3] (relative to GRL-001) is given as 5 fold. Further, on hRNMTase (300 μM compound), the “Inhibition of [3H]SAM binding to hRNMTase (in words)” value is reported as “did not inhibit”. Besides, the “Concentration giving one logarithmic order of reduction in the WNV replication” value in the assay with WNV (NY99) stood at 50 μM.

As to `Nc1ncnc2c1ncn2[C@@H]1O[C@H](C[C@@H](N)CC[C@H](N)C(=O)O)[C@@H](O)[C@H]1O` [SIN, Sinefungin, reference compound], the pIC50 in assay [2] was around 4.39. Further, the “Inhibition of [3H]SAM binding to hRNMTase (in words)” value at hRNMTase (control, dose response) is given as “decreased the SAM binding very efficiently”. Moreover, the “Inhibition of 3H-labeled SAM-MTase complex formation (in words)” value on WNV MTase [4] is recorded as “very efficiently in a dose-dependent manner”.
